In assay [1] the target is T1, D(2) dopamine receptor (Bos taurus, UniProt P20288). The assay can be described thus: Binding affinity against Dopamine receptor D2 in bovine striatal homogenate using 200 pM [3H]- spiperone and 250 nM unlabeled ketanserin. In short, it runs like this:
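Bovine striatal homogenate, run like the σ assay, with 200 pM [³H]spiperone (21.2 Ci/mmol). Incubation buffer pH 7.40 containing 250 nM ketanserin to block 5-HT2 binding. Measured by filtration and scintillation counting. Results given as IC50.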

Assay [2] deals with D(1A) dopamine receptor (Rattus norvegicus) (UniProt P18901). As to the kind of experiment: Binding affinity for dopamine receptor D1 in rat striatal membranes using 500 pM [3H]- SCH 23390 radioligand. The conditions noted are these: Striatum; Membrane. It counts as cell membranes. The method in brief: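 Test compound at 10^-5 M, reported as percent inhibition of 500 pM [3H]SCH 23390 binding to rat striatal membranes. Nonspecific binding defined with 100 nM unlabeled SCH 23390.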

Assay [3] addresses T2, Serotonin 2 (5-HT2) receptor (Rattus norvegicus) (UniProt P30994+P08909+P14842). As to the kind of experiment: Percent inhibition of binding of 1.0 nM [3H]-ketanserin to 5-hydroxytryptamine 2 receptor in rat cortical membranes at 10 e-5 M. It is filed as cell membranes. The conditions noted are these: Membrane. In short, it runs like this: (§1)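 1.0 nM [3H]ketanserin bound to rat cortical membranes. Percent inhibition measured at 10^-5 M test compound, with nonspecific binding defined by 10 μM methysergide.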

Assay [4] concerns the target Glutamate receptor ionotropic, NMDA 2C (Rattus norvegicus) (UniProt Q00961). The assay can be described thus: Binding affinity for Phencyclidine receptor (1 uM) using 2 nM [3H]- TCP radioligand. In short, it runs like this: (§2)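 Test compound at 10^-5 M, reported as percent inhibition of 2 nM [3H]TCP binding. Binding defined with 1 μM PCP.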
The target of assay [5] is T3, Serotonin 1 (5-HT1) receptor (Rattus norvegicus) (UniProt P28564+P30940+P19327+P28565). As to the kind of experiment: Percent inhibition of binding of 3.0 nM [3H]5-HT to 5-hydroxytryptamine 1 receptor in rat caudate membranes at 10 e -5 M. It is filed as cell membranes. The conditions noted are these: Membrane. In short, it runs like this: (§3)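 Rat caudate membranes incubated with 3.0 nM [3H]-5-HT binoxalate. Percent inhibition recorded at 10^-5 M test compound, with nonspecific binding set with 10 μM unlabeled 5-HT.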

In assay [6] the target is T1, D(2) dopamine receptor. The assay can be described thus: Inhibition of binding against Dopamine receptor D2 in bovine striatal homogenate using 200 pM [3H]- spiperone and 250 nM unlabeled ketanserin.
The target of assay [7] is T3, Serotonin 1 (5-HT1) receptor (Rattus norvegicus). As to the kind of experiment: Percent inhibition of binding of 3.0 nM [3H]5-HT to 5-hydroxytryptamine 1 receptor in rat caudate membranes at 10 e -5 M. It counts as cell membranes. The note with it: Membrane. The method in brief:
as §3

Assay [8] concerns the target T2, Serotonin 2 (5-HT2) receptor (Rattus norvegicus). The assay can be described thus: Percent inhibition of binding of 1.0 nM [3H]ketanserin to 5-hydroxytryptamine 2 receptor in rat cortical membranes at 10 e -5 M. The note with it: Membrane. It is filed as cell membranes. In short, it runs like this:
as §1

Assay [9] is filed under the species Rattus norvegicus. The assay can be described thus: Binding affinity against Phencyclidine receptor (1 uM) using 2 nM [3H]- TCP radioligand. In short, it runs like this: as §2
Assay [10] has as its target Glutamate receptor ionotropic, NMDA 2C (Rattus norvegicus) (UniProt Q00961). As to the kind of experiment: Binding affinity for Phencyclidine receptor (1 uM) using 2 nM [3H]- TCP radioligand. In short, it runs like this:
as §2

This note sets out measurements from ChEMBL document CHEMBL1126928, “N-(1-arylpropionyl)-4-aryltetrahydropyridines, a new class of high-affinity selective sigma receptor ligands” (J Med Chem, 1993).

D(1A) dopamine receptor (Rattus norvegicus), sequence (P18901 whole entry): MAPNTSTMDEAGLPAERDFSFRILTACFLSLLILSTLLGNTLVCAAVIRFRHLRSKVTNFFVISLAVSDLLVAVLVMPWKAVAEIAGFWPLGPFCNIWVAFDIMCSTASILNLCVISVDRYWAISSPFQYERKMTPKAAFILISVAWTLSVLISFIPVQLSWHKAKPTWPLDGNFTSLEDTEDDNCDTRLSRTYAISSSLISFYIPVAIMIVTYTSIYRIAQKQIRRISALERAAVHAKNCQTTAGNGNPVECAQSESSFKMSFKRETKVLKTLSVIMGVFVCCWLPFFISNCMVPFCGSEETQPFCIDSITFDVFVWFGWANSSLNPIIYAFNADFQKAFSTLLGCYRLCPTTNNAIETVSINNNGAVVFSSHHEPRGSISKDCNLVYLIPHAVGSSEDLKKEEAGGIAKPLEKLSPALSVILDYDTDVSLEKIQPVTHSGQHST
T2 sequence (P08909 whole entry, looked up): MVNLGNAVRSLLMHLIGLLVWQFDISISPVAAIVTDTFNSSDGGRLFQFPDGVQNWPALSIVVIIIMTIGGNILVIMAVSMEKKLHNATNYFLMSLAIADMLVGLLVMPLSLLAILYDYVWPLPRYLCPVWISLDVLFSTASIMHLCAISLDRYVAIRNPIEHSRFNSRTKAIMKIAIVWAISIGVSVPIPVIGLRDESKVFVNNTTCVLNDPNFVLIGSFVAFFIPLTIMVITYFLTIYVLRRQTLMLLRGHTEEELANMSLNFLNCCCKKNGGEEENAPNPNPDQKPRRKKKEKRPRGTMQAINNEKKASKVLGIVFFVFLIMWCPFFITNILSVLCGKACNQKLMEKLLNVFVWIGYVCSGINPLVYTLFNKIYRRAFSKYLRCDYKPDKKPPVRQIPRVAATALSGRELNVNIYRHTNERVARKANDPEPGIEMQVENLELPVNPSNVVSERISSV
T2 sequence (P14842 whole entry, looked up): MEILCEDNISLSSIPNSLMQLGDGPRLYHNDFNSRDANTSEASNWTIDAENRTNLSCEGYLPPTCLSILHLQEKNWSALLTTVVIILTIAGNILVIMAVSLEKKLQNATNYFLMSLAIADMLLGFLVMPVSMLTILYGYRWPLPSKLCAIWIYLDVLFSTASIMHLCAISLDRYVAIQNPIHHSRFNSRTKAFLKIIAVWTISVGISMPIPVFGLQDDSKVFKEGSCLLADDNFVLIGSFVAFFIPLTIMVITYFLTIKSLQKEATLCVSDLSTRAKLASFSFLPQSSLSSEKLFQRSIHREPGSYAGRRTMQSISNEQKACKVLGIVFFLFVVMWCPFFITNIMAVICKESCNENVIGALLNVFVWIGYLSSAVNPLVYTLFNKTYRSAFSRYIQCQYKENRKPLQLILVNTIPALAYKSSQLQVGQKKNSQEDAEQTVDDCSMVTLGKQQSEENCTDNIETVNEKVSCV
T2 sequence (P30994 whole entry, looked up): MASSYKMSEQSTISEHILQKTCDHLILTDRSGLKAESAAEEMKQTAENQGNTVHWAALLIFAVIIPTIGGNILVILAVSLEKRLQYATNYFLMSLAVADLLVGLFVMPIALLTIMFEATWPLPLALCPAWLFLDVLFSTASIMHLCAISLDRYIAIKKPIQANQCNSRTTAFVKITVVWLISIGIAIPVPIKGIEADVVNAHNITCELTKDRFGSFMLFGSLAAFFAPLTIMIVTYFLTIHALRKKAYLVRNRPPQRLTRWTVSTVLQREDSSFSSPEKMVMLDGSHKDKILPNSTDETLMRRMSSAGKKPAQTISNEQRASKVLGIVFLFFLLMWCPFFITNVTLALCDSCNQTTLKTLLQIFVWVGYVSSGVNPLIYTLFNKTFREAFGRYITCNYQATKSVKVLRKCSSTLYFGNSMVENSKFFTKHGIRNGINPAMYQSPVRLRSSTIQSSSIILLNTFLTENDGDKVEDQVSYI
T1 sequence (P20288 whole entry): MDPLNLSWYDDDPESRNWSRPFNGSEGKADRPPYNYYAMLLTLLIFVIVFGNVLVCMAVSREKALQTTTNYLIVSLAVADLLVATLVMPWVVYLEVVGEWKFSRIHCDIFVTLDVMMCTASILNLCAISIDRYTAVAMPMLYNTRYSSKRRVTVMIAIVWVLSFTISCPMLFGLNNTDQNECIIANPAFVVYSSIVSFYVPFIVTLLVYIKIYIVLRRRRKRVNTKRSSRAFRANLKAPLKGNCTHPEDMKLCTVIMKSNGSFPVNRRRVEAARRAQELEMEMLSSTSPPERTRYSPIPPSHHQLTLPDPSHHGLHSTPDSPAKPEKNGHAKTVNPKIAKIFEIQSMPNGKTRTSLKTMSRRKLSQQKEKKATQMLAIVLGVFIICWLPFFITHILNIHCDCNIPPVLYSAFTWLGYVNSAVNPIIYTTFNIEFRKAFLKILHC
Glutamate receptor ionotropic, NMDA 2C (Rattus norvegicus), sequence (Q00961 20-1237 limits assumed): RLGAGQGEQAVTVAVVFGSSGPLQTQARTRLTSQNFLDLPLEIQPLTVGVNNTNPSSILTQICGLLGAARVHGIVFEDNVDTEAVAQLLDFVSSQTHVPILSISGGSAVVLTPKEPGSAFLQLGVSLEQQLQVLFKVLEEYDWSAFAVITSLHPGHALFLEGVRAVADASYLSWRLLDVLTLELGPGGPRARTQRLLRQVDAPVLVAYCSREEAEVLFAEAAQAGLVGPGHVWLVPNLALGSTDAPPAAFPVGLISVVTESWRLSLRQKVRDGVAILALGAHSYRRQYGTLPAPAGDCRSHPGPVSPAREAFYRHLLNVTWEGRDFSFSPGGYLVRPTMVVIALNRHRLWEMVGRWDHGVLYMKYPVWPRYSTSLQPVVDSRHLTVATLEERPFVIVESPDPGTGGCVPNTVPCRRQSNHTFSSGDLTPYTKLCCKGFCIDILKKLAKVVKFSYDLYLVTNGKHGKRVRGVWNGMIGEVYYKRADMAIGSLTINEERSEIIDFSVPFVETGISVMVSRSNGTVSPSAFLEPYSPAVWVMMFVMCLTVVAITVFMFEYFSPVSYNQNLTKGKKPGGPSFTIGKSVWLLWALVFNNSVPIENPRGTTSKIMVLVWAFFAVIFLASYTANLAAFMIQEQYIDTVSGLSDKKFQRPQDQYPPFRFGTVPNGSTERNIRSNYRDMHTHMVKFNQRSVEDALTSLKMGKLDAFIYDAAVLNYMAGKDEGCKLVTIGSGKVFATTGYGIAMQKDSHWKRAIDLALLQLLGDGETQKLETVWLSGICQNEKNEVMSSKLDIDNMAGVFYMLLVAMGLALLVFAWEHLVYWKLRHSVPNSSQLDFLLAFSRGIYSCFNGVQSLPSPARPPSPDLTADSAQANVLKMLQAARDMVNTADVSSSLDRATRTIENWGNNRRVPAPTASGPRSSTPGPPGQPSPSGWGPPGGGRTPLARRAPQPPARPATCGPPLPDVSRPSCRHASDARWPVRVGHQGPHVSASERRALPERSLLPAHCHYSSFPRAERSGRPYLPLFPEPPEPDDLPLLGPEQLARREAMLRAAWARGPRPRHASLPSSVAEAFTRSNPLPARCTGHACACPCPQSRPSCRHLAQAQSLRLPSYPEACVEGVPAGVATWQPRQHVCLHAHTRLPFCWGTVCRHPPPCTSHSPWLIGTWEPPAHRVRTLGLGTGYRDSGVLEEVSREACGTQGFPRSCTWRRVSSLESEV

Consider `O=C(CCN1CC=C(c2ccc(Cl)cc2)CC1)c1ccc2c(c1)OCO2`, for which the concentration for half-maximal inhibition (IC50) (usually the concentration at which inhibition is half-maximal) in [1] was greater than 5 µM.

As to `O=C(CCN1CC=C(c2ccc(Cl)cc2)CC1)c1ccc(Br)cc1`, the IC50 in assay [1] was greater than 5 µM.

On to `C1=C(c2ccccc2)CCNC1`, for which the IC50 in assay [1] was greater than 5 µM.

As to `O=C(CCN1CC=C(c2ccc(F)cc2)CC1)c1ccc(F)cc1`, the concentration for half-maximal inhibition (IC50) in assay [1] is greater than 10 µM.

For `O=C(CCN1CC=C(c2ccc(Cl)cc2)CC1)c1ccccc1`, the IC50 in assay [1] was greater than 5 µM. Also, the figures for the Binding affinity in assay [2] and in assay [4] were 19 and 0, respectively. The inhibition – broadly, the share of the control response that was lost under treatment – was 96.9% in assay [3] and 72.4% in assay [5].

`O=C(CCN1CC=C(c2ccc(Cl)cc2)CC1)c1ccc(F)c(F)c1` registered a 50% inhibitory concentration (IC50) in assay [1] greater than 5 µM.

Regarding `CCN(CC)CCC(=O)c1ccccc1`, in assay [1], the IC50 was greater than 5 µM.

Consider `CN(C)CCC(=O)c1ccccc1`, for which, in [1], the half-maximal inhibitory concentration (IC50) was greater than 5 µM.

In the case of `CCCN(CCC)CCC(=O)c1ccccc1`, the half-maximal inhibitory concentration (IC50) in [1] is greater than 5 µM.

`O=C(CCN1CC=C(c2ccc(Cl)cc2)CC1)c1ccc(Cl)c(Cl)c1` returned an IC50 in assay [1] greater than 5 µM.

Molecule `O=C(CCN1CCC(c2ccccc2)CC1)c1ccccc1` returned an IC50 in assay [1] greater than 5 µM.

In turn, `Clc1ccc(C2=CCNCC2)cc1` yielded a 50% inhibitory concentration (IC50) in assay [1] greater than 5 µM.

In assay [6], `N#Cc1ccc(C(=O)CC2CCN(CC3CC3)CC2)cc1` came in with an IC50 greater than 1 µM.

As for `O=C(CCN1CC=C(c2ccc(F)cc2)CC1)c1ccccc1`, the inhibition was found to be 64.5% in assay [7], 23.9% in assay [2], 94.8% in assay [8] and 0% in assay [9]. In addition, the IC50 in assay [1] was greater than 5 µM.

In turn, `c1ccc(CCCCN2CCC(c3ccccc3)CC2)cc1` showed a concentration for half-maximal inhibition (IC50) in assay [1] of 0.335 µM.

`O=C(CCN1CC=C(c2ccccc2)CC1)c1ccccc1` showed an IC50 in assay [1] greater than 5 µM.

With `COc1ccc(C(=O)CCN2CC=C(c3ccc(Cl)cc3)CC2)cc1OC`, in assay [1], the IC50 is greater than 5 µM.

On to `O=C(CCN1CC=C(c2ccc(Cl)cc2)CC1)c1ccc(F)cc1`, for which the IC50 in assay [1] is greater than 5 µM.

In turn, `O=C(CCN1CC=C(c2ccc(F)cc2)CC1)c1ccc(Cl)cc1` gave a half-maximal inhibitory concentration (IC50) in assay [1] greater than 15 µM.

Turning to `O=C(CCN1CC=C(c2ccc(F)cc2)CC1)c1ccc(Br)cc1`, the IC50 in [1] is greater than 13 µM.

For the molecule `O=C(CCN1CC=C(c2ccc(Cl)cc2)CC1)c1ccccc1F`, the IC50 in [1] is greater than 5 µM.

On to `O=C(CCN1CC=C(c2ccc(Cl)cc2)CC1)c1ccc(Cl)cc1`, for which the figures for the inhibition in assay [7] and in assay [8] were 49.5% and 84%, respectively. Also, in assay [1], the IC50 was greater than 5 µM. The Binding affinity in [2] worked out at 31.6; in [10], 5.8.
